Experimental data from ChEMBL document CHEMBL4699643, “γ-Ketobenzyl-Modified Nucleoside Triphosphate Prodrugs as Potential Antivirals” (J Med Chem, 2020).

test system: not listed separately; assay: Stability in pH 7.3 PBS assessed as pig liver esterase mediated hydrolysis by measuring half life upto 2 hrs by HPLC analysis; assay type: ADME, Sus scrofa; conditions: not given
Outline: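 Porcine liver esterase (3 mg/mL in PB) added to compound diluted from a 6.0 mM DMSO/water solution into DMSO and 50 mM phosphate buffer, pH 7.3. Incubated at 37 °C. Timed aliquots snap-frozen in liquid nitrogen, then thawed, sonicated, centrifuged, filtered and analysed by HPLC. t½ calculated as for chemical hydrolysis.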

half-life [h]	Structure (SMILES)
0.167	CCCCCCCCCC(=O)c1ccc(COP(=O)(OCc2ccc(OC(=O)CCCC)cc2)OP(=O)(O)OP(=O)(O)OC[C@@H]2C=C[C@H](n3cc(C)c(=O)[nH]c3=O)O2)cc1 (some centres undefined)

test system: not listed separately; assay: Prodrug conversion in human CEM/0 cell extract assessed as gamma-kb-d4TTP formation by RP18-HPLC analysis; assay type: ADME, tissue-based; conditions: ccrf-cem
Outline: (§1)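 Extract preparation: CEM CD4⁺ T-cells grown in RPMI-1640 to ~3 × 10⁶ cells/mL, washed in cold PB, resuspended at 10⁸ cells/mL, sonicated, clarified at 10,000 rpm and stored at −80 °C. Compounds from 50 mM DMSO stock (diluted to 6.0 mM in DMSO) incubated in the extract. Reactions stopped with THF, put on ice, centrifuged and filtered.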

Drug metabolism	Structure (SMILES)
Metabolite_Detected	CCCCCCCCCC(=O)c1ccc(COP(=O)(OCc2ccc(OC(=O)CCCC)cc2)OP(=O)(O)OP(=O)(O)OC[C@@H]2C=C[C@H](n3cc(C)c(=O)[nH]c3=O)O2)cc1 (some centres undefined)

test system: Human immunodeficiency virus 2; assay: Antiviral activity against HIV2 ROD infected in human CEM/0 cells assessed as inhibition of virus-induced syncytia cell formation measured after 4 to 5 days by microscopic analysis; conditions: Human immunodeficiency virus 2, ISOLATE ROD, CCRF-CEM

EC50 [µM]	Structure (SMILES)
0.62	CCCCCCCCC(=O)Oc1ccc(COP(=O)(OCc2ccc(OC(=O)CCCCCCCC)cc2)OP(=O)(O)OP(=O)(O)OC[C@@H]2C=C[C@H](n3cc(C)c(=O)[nH]c3=O)O2)cc1
> 10	CCCCCCCCCC(=O)c1ccc(COP(=O)(O)OP(=O)(O)OP(=O)(O)OC[C@H]2O[C@@H](n3cnc4c(N)ncnc43)C[C@@H]2O)cc1
1.2	CCCCCCCCCC(=O)c1ccc(COP(=O)(OCc2ccc(OC(=O)CCCC)cc2)OP(=O)(O)OP(=O)(O)OC[C@@H]2C=C[C@H](n3cc(C)c(=O)[nH]c3=O)O2)cc1 (some centres undefined)

test system: not listed separately; assay: Cytotoxicity against human CEM/0 CD4+ T cells assessed as reduction in cell viability; assay type: cell-based, CCRF-CEM; conditions: not given
Outline: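 Cytostatic readout: CC₅₀ is the compound concentration inhibiting CEM CD4⁺ T-cell proliferation by 50%. Values are the mean ± SD of n = 2−3 independent experiments.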

Structure (SMILES)	CC50 [µM]
CCCCCCCCC(=O)Oc1ccc(COP(=O)(OCc2ccc(OC(=O)CCCCCCCC)cc2)OP(=O)(O)OP(=O)(O)OC[C@@H]2C=C[C@H](n3cc(C)c(=O)[nH]c3=O)O2)cc1	52
CCCCCCCCCC(=O)c1ccc(COP(=O)(O)OP(=O)(O)OP(=O)(O)OC[C@H]2O[C@@H](n3cnc4c(N)ncnc43)C[C@@H]2O)cc1	74
CCCCCCCCCC(=O)c1ccc(COP(=O)(OCc2ccc(OC(=O)CCCC)cc2)OP(=O)(O)OP(=O)(O)OC[C@@H]2C=C[C@H](n3cc(C)c(=O)[nH]c3=O)O2)cc1 (some centres undefined)	25

test system: not listed separately; assay: Prodrug conversion in PBS buffer at pH 7.3 assessed as pig liver esterase-mediated cleavage of ketobenzyl-residue measured over 800 hrs by HPLC analysis; assay type: ADME, Sus scrofa; conditions: pH 7.3, 800 h

Drug metabolism	Structure (SMILES)
Metabolite_Notdetected	CCCCCCCCCC(=O)c1ccc(COP(=O)(O)OP(=O)(O)OP(=O)(O)OC[C@H]2O[C@@H](n3cnc4c(N)ncnc43)C[C@@H]2O)cc1
Metabolite_Notdetected	CCCCCCCCCC(=O)c1ccc(COP(=O)(OCc2ccc(OC(=O)CCCC)cc2)OP(=O)(O)OP(=O)(O)OC[C@@H]2C=C[C@H](n3cc(C)c(=O)[nH]c3=O)O2)cc1 (some centres undefined)

test system: not listed separately; assay: Prodrug conversion in human CEM/0 cell extract assessed as NTP formation by RP18-HPLC analysis; assay type: ADME, tissue-based; conditions: ccrf-cem; outline: as §1

Drug metabolism	Structure (SMILES)
Metabolite_Notdetected	CCCCCCCCCC(=O)c1ccc(COP(=O)(OCc2ccc(OC(=O)CCCC)cc2)OP(=O)(O)OP(=O)(O)OC[C@@H]2C=C[C@H](n3cc(C)c(=O)[nH]c3=O)O2)cc1 (some centres undefined)

test system: Human immunodeficiency virus 2; assay: Antiviral activity against HIV2 ROD infected in human TK-deficient […] cells assessed as inhibition of viral-induced giant cell formation incubated for 4 to 5 days by microscopy; conditions: Human immunodeficiency virus 2, ISOLATE ROD

EC50 [µM]	Structure (SMILES)
2.26	CCCCCCCCC(=O)Oc1ccc(COP(=O)(OCc2ccc(OC(=O)CCCCCCCC)cc2)OP(=O)(O)OP(=O)(O)OC[C@@H]2C=C[C@H](n3cc(C)c(=O)[nH]c3=O)O2)cc1
> 10	CCCCCCCCCC(=O)c1ccc(COP(=O)(O)OP(=O)(O)OP(=O)(O)OC[C@H]2O[C@@H](n3cnc4c(N)ncnc43)C[C@@H]2O)cc1
2.5	CCCCCCCCCC(=O)c1ccc(COP(=O)(OCc2ccc(OC(=O)CCCC)cc2)OP(=O)(O)OP(=O)(O)OC[C@@H]2C=C[C@H](n3cc(C)c(=O)[nH]c3=O)O2)cc1 (some centres undefined)

test system: not listed separately; assay: Selectivity index, ratio of CC50 for cytotoxicity against human CEM/0 CD4+ T cells to EC50 for antiviral activity against HIV1 3B infected in human CEM/0 cells; assay type: toxicity, cell-based; conditions: read-out: Ratio CC50/EC50
Outline: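 Selectivity index from CC₅₀ (50% inhibition of CEM cell proliferation) and EC₅₀ (50% inhibition of HIV-1(III_B)-induced giant cell formation in CEM/0 cells, 4−5 days, microscopy), both mean ± SD of n = 2−3 independent experiments.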

Structure (SMILES)	selectivity ratio
CCCCCCCCCC(=O)c1ccc(COP(=O)(O)OP(=O)(O)OP(=O)(O)OC[C@H]2O[C@@H](n3cnc4c(N)ncnc43)C[C@@H]2O)cc1	7

test system: not listed separately; assay: Stability of compound in human CEM/0 cell extract assessed as half life by RP18-HPLC analysis; assay type: ADME, tissue-based, CCRF-CEM; conditions: not given; outline: as §1

half-life [h]	Structure (SMILES)
2.5	CCCCCCCCC(=O)Oc1ccc(COP(=O)(OCc2ccc(OC(=O)CCCCCCCC)cc2)OP(=O)(O)OP(=O)(O)OC[C@@H]2C=C[C@H](n3cc(C)c(=O)[nH]c3=O)O2)cc1
1.1	CCCCCCCCCC(=O)c1ccc(COP(=O)(OCc2ccc(OC(=O)CCCC)cc2)OP(=O)(O)OP(=O)(O)OC[C@@H]2C=C[C@H](n3cc(C)c(=O)[nH]c3=O)O2)cc1 (some centres undefined)

test system: not listed separately; assay: Chemical stability of compound in PBS at pH 7.3 by RP18-HPLC analysis; assay type: physicochemical; conditions: buffer
Outline: (§2)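 From 50 mM DMSO stocks, diluted to 1.9 mM hydrolysis solutions in water/DMSO. Reaction started by adding phosphate buffer (50 mM, pH 7.3; 25 mM also stated). Incubated at 37 °C with time-course sampling. Starting material and products (γ-kb-NTP, d4TDP, thymine) followed by analytical rp18 HPLC, from which t½ was calculated.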

Stabilty	Structure (SMILES)
Stable	CCCCCCCCCC(=O)c1ccc(COP(=O)(O)OP(=O)(O)OP(=O)(O)OC[C@H]2O[C@@H](n3cnc4c(N)ncnc43)C[C@@H]2O)cc1

test system: not listed separately; assay: Prodrug conversion in human CEM/0 cell extract assessed as d4TDP formation by RP18-HPLC analysis; assay type: ADME, tissue-based; conditions: ccrf-cem; outline: as §1

Drug metabolism	Structure (SMILES)
Metabolite_Detected	CCCCCCCCCC(=O)c1ccc(COP(=O)(OCc2ccc(OC(=O)CCCC)cc2)OP(=O)(O)OP(=O)(O)OC[C@@H]2C=C[C@H](n3cc(C)c(=O)[nH]c3=O)O2)cc1 (some centres undefined)

test system: Human immunodeficiency virus 1; assay: Antiviral activity against HIV1 3B infected in human CEM/0 cells assessed as inhibition of virus-induced syncytia cell formation measured after 4 to 5 days by microscopic analysis; assay type: functional, organism-based; conditions: Human immunodeficiency virus 1, 3B, CCRF-CEM
Outline: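 Syncytium-inhibition assay in wild-type CEM/0 or TK-deficient CEM/TK⁻ cells, ~3 × 10⁵ cells/mL, infected with 100 CCID₅₀/mL HIV-1(III_B) or HIV-2(ROD), with serial compound dilutions. Incubated 4−5 days at 37 °C in humidified CO₂ atmosphere. Giant cells scored microscopically; EC₅₀ is the concentration halving HIV-induced giant cell formation. Values are the mean ± SD of n = 2−3 independent experiments.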

EC50 [µM]	Structure (SMILES)
0.31	CCCCCCCCC(=O)Oc1ccc(COP(=O)(OCc2ccc(OC(=O)CCCCCCCC)cc2)OP(=O)(O)OP(=O)(O)OC[C@@H]2C=C[C@H](n3cc(C)c(=O)[nH]c3=O)O2)cc1
10	CCCCCCCCCC(=O)c1ccc(COP(=O)(O)OP(=O)(O)OP(=O)(O)OC[C@H]2O[C@@H](n3cnc4c(N)ncnc43)C[C@@H]2O)cc1
0.37	CCCCCCCCCC(=O)c1ccc(COP(=O)(OCc2ccc(OC(=O)CCCC)cc2)OP(=O)(O)OP(=O)(O)OC[C@@H]2C=C[C@H](n3cc(C)c(=O)[nH]c3=O)O2)cc1 (some centres undefined)

test system: not listed separately; assay: Chemical stability of compound assessed as half life in PBS at pH 7.3 by RP18-HPLC analysis; assay type: physicochemical; conditions: not given; outline: as §2

half-life [h]	Structure (SMILES)
52	CCCCCCCCC(=O)Oc1ccc(COP(=O)(OCc2ccc(OC(=O)CCCCCCCC)cc2)OP(=O)(O)OP(=O)(O)OC[C@@H]2C=C[C@H](n3cc(C)c(=O)[nH]c3=O)O2)cc1
43	CCCCCCCCCC(=O)c1ccc(COP(=O)(OCc2ccc(OC(=O)CCCC)cc2)OP(=O)(O)OP(=O)(O)OC[C@@H]2C=C[C@H](n3cc(C)c(=O)[nH]c3=O)O2)cc1 (some centres undefined)
